# Results: ChEMBL document CHEMBL3352174, “Identification of a New RXRα Antagonist Targeting the Coregulator-Binding Site” (ACS Med Chem Lett, 2014)
# Changes are numbered by the printed parent chain. Activity calls are given as the source filed them. No cut-off for these calls is given here.
# How the values were obtained:
# [1] = target: T1, Retinoic acid receptor gamma (Homo sapiens) (UniProt P13631); test: Antagonist activity against RARgamma ligand binding domain (unknown origin) expressed in human MCF7 cells assessed as inhibition of ATRA-induced receptor transactivation at 10 uM after 18 hrs by luciferase reporter gene based mammalian one-hybrid assay; format: cell-based
# T1 sequence (whole entry): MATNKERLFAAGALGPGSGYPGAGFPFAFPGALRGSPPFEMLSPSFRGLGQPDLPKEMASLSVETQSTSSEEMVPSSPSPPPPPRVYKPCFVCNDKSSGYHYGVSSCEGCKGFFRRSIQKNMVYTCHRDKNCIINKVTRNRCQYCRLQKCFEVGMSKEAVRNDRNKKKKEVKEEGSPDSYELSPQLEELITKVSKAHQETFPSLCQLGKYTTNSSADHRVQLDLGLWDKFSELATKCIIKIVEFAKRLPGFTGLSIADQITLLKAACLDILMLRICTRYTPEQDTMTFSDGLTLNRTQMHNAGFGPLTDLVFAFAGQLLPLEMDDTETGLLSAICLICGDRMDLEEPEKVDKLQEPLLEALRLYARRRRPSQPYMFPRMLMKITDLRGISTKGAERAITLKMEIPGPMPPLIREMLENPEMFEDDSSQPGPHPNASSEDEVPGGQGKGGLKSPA
# Outline: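 MCF-7 cells co-transfected with pG5-Luc and the pBind-LBD fusion: Nur77, RARγ or ER. Agonists were all-trans-RA 10⁻⁷ M for RARγ and Nur77, and propyl pyrazole triol 10 μM for ER. Compound at 10 μM for 18 h. Dual-luciferase read-out normalized to Renilla. Mean ± SD.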
# [2] = target: Retinoic acid receptor gamma (Homo sapiens) (UniProt P13631); test: Antagonist activity against RARgamma ligand binding domain (unknown origin) expressed in human MCF7 cells assessed as inhibition of ATRA-induced receptor transactivation at 10 uM after 18 hrs by luciferase reporter gene based mammalian one-hybrid assay
# [3] = tested on: T2, Retinoic acid receptor RXR-alpha (Homo sapiens), P19793 [A272W]; test: Antagonist activity against RXRalpha A272W/F313A mutant (unknown origin) expressed in human HEK293T cells assessed as inhibition of constitutive receptor transactivation at 1 to 10 uM after 18 hrs by luciferase reporter gene based mammalian one-hybrid assay; settings: HEK-293T
# T2 sequence (whole entry): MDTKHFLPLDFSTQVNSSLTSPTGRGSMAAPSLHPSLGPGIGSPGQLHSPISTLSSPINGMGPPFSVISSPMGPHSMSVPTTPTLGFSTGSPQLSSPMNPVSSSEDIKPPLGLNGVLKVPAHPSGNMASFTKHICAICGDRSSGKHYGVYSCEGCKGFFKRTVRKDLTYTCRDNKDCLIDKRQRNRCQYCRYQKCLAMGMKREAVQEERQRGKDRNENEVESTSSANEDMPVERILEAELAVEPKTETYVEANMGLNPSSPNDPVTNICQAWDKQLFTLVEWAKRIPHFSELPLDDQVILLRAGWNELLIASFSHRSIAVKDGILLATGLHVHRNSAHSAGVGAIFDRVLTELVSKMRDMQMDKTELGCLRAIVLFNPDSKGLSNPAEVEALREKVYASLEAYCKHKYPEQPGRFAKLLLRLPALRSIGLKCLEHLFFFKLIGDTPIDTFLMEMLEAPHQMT
# [4] = target: T3, Glucocorticoid receptor (Homo sapiens) (UniProt P04150); test: Antagonist activity against GRalpha ligand binding domain (unknown origin) expressed in human MCF7 cells assessed as inhibition of dexamethasone-induced receptor transactivation at 10 uM after 18 hrs by luciferase reporter gene based mammalian one-hybrid assay; format: cell-based
# T3 sequence (whole entry): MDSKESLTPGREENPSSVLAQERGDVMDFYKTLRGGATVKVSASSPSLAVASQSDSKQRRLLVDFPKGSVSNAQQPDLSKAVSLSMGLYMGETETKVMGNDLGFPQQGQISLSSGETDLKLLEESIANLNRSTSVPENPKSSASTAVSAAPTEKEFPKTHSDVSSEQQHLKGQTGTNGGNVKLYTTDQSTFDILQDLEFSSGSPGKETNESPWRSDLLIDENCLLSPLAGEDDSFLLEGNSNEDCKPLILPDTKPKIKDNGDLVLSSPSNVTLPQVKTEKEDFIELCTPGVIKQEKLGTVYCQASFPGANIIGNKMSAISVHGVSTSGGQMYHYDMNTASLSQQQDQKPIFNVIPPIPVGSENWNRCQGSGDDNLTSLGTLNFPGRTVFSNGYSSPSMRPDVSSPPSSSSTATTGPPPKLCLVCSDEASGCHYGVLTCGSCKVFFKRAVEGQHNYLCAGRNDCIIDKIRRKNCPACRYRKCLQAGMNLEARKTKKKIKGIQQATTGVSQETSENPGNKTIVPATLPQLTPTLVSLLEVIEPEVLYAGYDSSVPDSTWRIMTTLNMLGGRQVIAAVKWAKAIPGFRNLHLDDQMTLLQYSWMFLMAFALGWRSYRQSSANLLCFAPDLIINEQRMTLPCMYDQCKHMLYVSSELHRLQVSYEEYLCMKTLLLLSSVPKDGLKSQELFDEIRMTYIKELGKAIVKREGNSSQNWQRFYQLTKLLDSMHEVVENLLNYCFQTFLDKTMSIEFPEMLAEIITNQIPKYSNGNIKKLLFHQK
# [5] = target: T4, Retinoic acid receptor RXR-alpha (Homo sapiens) (UniProt P19793); test: Antagonist activity against RXRalpha in human PC3 cells assessed as inhibition of AKT phosphorylation at 5 and 10 uM after 24 hrs by Western blotting method; format: cell-based; settings: PC-3
# T4 sequence (whole entry): T2 sequence (whole entry) with W272A
compound,measurement,setting,value
Cc1cc(=O)oc2c(/C=N/NC(=O)CSc3nc4ccccc4s3)c(O)ccc12,inhibition,[1],Active
same,inhibition,[2],Active
same,inhibition,[3],Dose-dependent effect
same,inhibition,[4],inactive
same,inhibition,[5],Active
